Test results: ChEMBL document CHEMBL4257452, “A mini-library system to investigate non-essential residues of lipid-phosphatidylserine (PS) binding peptide-peptoid hybrid PPS1” (Medchemcomm, 2017)
Active and inactive are the calls of the source. No cut-off for these calls is given here. Starred links: 1 amine or outer side, 2 acyl side, 3 side chain; linkers in the order of their positions; H or OH if unused. Positions of bridges follow the written chain, without caps; N, C: chain ends. Non-standard residues stand in square brackets, D forms with d. Residues, ends and D or L forms follow the SMILES beside them. Chains are numbered I, II in the order given. Gly(N-piperonyl) = O=C(O)CNCc1ccc2c(c1)OCO2; N(4-MeOBn)Gly = COc1ccc(CNCC(=O)O)cc1; X1 = COc1cccc(CN(CC(=O)[*:2])[*:1])c1; X2 = CC(CN(CC(=O)[*:2])[*:1])c1ccccc1; N((CH2)3OiPr)Gly = CC(C)OCCCNCC(=O)O; X3 = CC(c1ccccc1)N(CC(=O)[*:2])[*:1]

Key:
HCC4017 [1] = assay: Cytotoxicity against human HCC4017 cells assessed as reduction in cell viability at 20 uM after 24 hrs by MTS assay; assay type: functional, cell-based
Summary of the method: (§1)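 HCC4017 cells (RPMI, 5% FBS) and HBEC-3KT normal lung cells (KSFM with recombinant human EGF and bovine pituitary extract) were plated at 10 000 cells/well in triplicate and left to adhere overnight. They were exposed to 1 or 20 μM compound for 24 h. MTS reagent was then added for 2 h and absorbance read at 490 nm. Viability is % of untreated control wells.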

HCC4017 [2] = assay: Cytotoxicity against human HCC4017 cells assessed as reduction in cell viability up to 100 uM after 24 hrs by MTS assay; assay type: functional, cell-based; conditions: in the assay text read “up to 50 uM” for “up to 100 uM”
Summary of the method: (§2)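 HCC4017 lung cancer cells (RPMI, 5% FBS) were seeded at 10 000 cells/well in triplicate and adhered overnight. Purified compounds were given as a concentration gradient for 24 h. MTS reagent was added for 2 h and absorbance read at 490 nm. IC50 was taken from the viability curves.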

[3] = Cytotoxicity against human HBEC3-KT cells assessed as reduction in cell viability at 1 uM after 24 hrs by MTS assay; assay type: cell-based; summary of the method: as §1
HCC4017 [4] = assay: Cytotoxicity against human HCC4017 cells assessed as reduction in cell viability at 1 uM after 24 hrs by MTS assay; assay type: functional, cell-based; summary of the method: as §1
[5] = Cytotoxicity against human HBEC3-KT cells assessed as reduction in cell viability at 20 uM after 24 hrs by MTS assay; assay type: cell-based; summary of the method: as §1
HCC4017 [6] = assay: Cytotoxicity against human HCC4017 cells assessed as reduction in cell viability after 24 hrs by MTS assay; assay type: functional, cell-based; conditions: HCC4017, 24 h; summary of the method: as §2
HCC4017 [7] = assay: Cytotoxicity against human HCC4017 cells assessed as reduction in cell viability up to 100 uM after 24 hrs by calcein-AM dye based fluorescence assay; assay type: functional; conditions: in the assay text read “up to 50 uM” for “up to 100 uM”
Summary of the method: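 HCC4017 cells were seeded at 10 000 cells/well in triplicate, adhered overnight, and treated with a graded series of compounds for 24 h. Medium was replaced with PBS containing calcein AM (1 mM as printed) for 15 min at room temperature. Fluorescence emission was read at 520 nm.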

SMILES	Activity (HCC4017 [1])	Activity (HCC4017 [2])	Activity [3]	Activity (HCC4017 [4])	Activity [5]	IC50 (HCC4017 [6]) [µM]	Activity (HCC4017 [7])
COc1ccc(CN(CC(=O)NC(CCC(=O)O)C(=O)NC(CCCCN)C(=O)NC(CCCCN)C(=O)NC(CCSC)C(=O)NCCCCC(NC(=O)C(CCSC)NC(=O)C(CCCCN)NC(=O)C(CCCCN)NC(=O)C(CCC(=O)O)NC(=O)CN(Cc2ccc(OC)cc2)C(=O)CN(C(=O)CN(Cc2ccc3c(c2)OCO3)C(=O)CNC(C)c2ccccc2)C(C)c2ccccc2)C(N)=O)C(=O)CN(C(=O)CN(Cc2ccc3c(c2)OCO3)C(=O)CNC(C)c2ccccc2)C(C)c2ccccc2)cc1 (stereo not given) (I: H-[X3][Gly(N-piperonyl)][X3][N(4-MeOBn)Gly]EKKMK-NH2 / II: H-[X3][Gly(N-piperonyl)][X3][N(4-MeOBn)Gly]EKKM; amide I:9-II:C; configuration not given here)	inactive	inactive	–	–	–	–	–
COc1ccc(CN(CC(=O)NC(Cc2ccccc2)C(=O)NC(CCCCN)C(=O)NC(CCCCN)C(=O)NC(CCSC)C(=O)NCCCCC(NC(=O)C(CCSC)NC(=O)C(CCCCN)NC(=O)C(CCCCN)NC(=O)C(Cc2ccccc2)NC(=O)CN(Cc2ccc(OC)cc2)C(=O)CN(C(=O)CN(Cc2ccc3c(c2)OCO3)C(=O)CNC(C)c2ccccc2)C(C)c2ccccc2)C(N)=O)C(=O)CN(C(=O)CN(Cc2ccc3c(c2)OCO3)C(=O)CNC(C)c2ccccc2)C(C)c2ccccc2)cc1 (stereo not given) (I: H-[X3][Gly(N-piperonyl)][X3][N(4-MeOBn)Gly]FKKMK-NH2 / II: H-[X3][Gly(N-piperonyl)][X3][N(4-MeOBn)Gly]FKKM; amide I:9-II:C; configuration not given here)	Active	–	Non-Toxic	inactive	Non-Toxic	7 to 10	–
COc1ccc(CN(CC(=O)N(CCCOC(C)C)CC(=O)NC(CCCCN)C(=O)NC(CCCCN)C(=O)NC(CCSC)C(=O)NCCCCC(NC(=O)C(CCSC)NC(=O)C(CCCCN)NC(=O)C(CCCCN)NC(=O)CN(CCCOC(C)C)C(=O)CN(Cc2ccc(OC)cc2)C(=O)CN(C(=O)CN(Cc2ccc3c(c2)OCO3)C(=O)CNC(C)c2ccccc2)C(C)c2ccccc2)C(N)=O)C(=O)CN(C(=O)CN(Cc2ccc3c(c2)OCO3)C(=O)CNC(C)c2ccccc2)C(C)c2ccccc2)cc1 (stereo not given) (I: H-[X3][Gly(N-piperonyl)][X3][N(4-MeOBn)Gly][N((CH2)3OiPr)Gly]KKMK-NH2 / II: H-[X3][Gly(N-piperonyl)][X3][N(4-MeOBn)Gly][N((CH2)3OiPr)Gly]KKM; amide I:9-II:C; configuration not given here)	Active	–	Non-Toxic	inactive	Non-Toxic	7 to 10	Active
COc1ccc(CN(CC(=O)N(CC(=O)NC(CCCCN)C(=O)NC(CCCCN)C(=O)NC(CCSC)C(=O)NCCCCC(NC(=O)C(CCSC)NC(=O)C(CCCCN)NC(=O)C(CCCCN)NC(=O)CN(Cc2cccc(OC)c2)C(=O)CN(Cc2ccc(OC)cc2)C(=O)CN(C(=O)CN(Cc2ccc3c(c2)OCO3)C(=O)CNC(C)c2ccccc2)C(C)c2ccccc2)C(N)=O)Cc2cccc(OC)c2)C(=O)CN(C(=O)CN(Cc2ccc3c(c2)OCO3)C(=O)CNC(C)c2ccccc2)C(C)c2ccccc2)cc1 (stereo not given) (I: H-[X3][Gly(N-piperonyl)][X3][N(4-MeOBn)Gly][X1]KKMK-NH2 / II: H-[X3][Gly(N-piperonyl)][X3][N(4-MeOBn)Gly][X1]KKM; amide I:9-II:C; configuration not given here)	Active	–	Non-Toxic	inactive	Non-Toxic	7 to 10	Active
COc1ccc(CN(CC(=O)N(CC(=O)NC(CCCCN)C(=O)NC(CCCCN)C(=O)NC(CCSC)C(=O)NCCCCC(NC(=O)C(CCSC)NC(=O)C(CCCCN)NC(=O)C(CCCCN)NC(=O)CN(CC(C)c2ccccc2)C(=O)CN(Cc2ccc(OC)cc2)C(=O)CN(C(=O)CN(Cc2ccc3c(c2)OCO3)C(=O)CNC(C)c2ccccc2)C(C)c2ccccc2)C(N)=O)CC(C)c2ccccc2)C(=O)CN(C(=O)CN(Cc2ccc3c(c2)OCO3)C(=O)CNC(C)c2ccccc2)C(C)c2ccccc2)cc1 (stereo not given) (I: H-[X3][Gly(N-piperonyl)][X3][N(4-MeOBn)Gly][X2]KKMK-NH2 / II: H-[X3][Gly(N-piperonyl)][X3][N(4-MeOBn)Gly][X2]KKM; amide I:9-II:C; configuration not given here)	Active	–	Non-Toxic	inactive	Non-Toxic	7 to 10	Active
